Laboratory results reported in PMC11144404 (Drug Design, Development and Therapy, 2024).

Tests used:
[1] = Steady-state plasma pharmacokinetics of HCTZ alone or with henagliflozin; format: in vivo, human
[2] = tested on: healthy Chinese volunteers; assay: Safety and tolerability; format: in vivo, human; conditions: per treatment period
How it was run: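 12 enrolled healthy Chinese men aged 18–40 y with BMI 19–26 kg/m2. All had normal blood chemistry, haematology, urinalysis, vital signs and hepatitis/HIV serology, and stopped interfering medications 4 weeks before the study. Treatment-emergent adverse events were recorded as events and subjects for each treatment period (multiple-dose monotherapy with each drug, then co-administration). Drug relatedness was assessed.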

[3] = Steady-state plasma pharmacokinetics of henagliflozin alone or with HCTZ; format: in vivo, human
[4] = 2.5 mg dose group; cited from earlier work
[5] = tested on: healthy subjects and patients with T2DM; conditions: cited from earlier work

| SMILES | 90% CI of ratio of geometric means (combination: monotherapy) for AUCτ,ss ([1]; HCTZ, compared with bioequivalence interval) | Decrease of Css,max by co-administration ([1]; co-administration with henagliflozin vs HCTZ alone) | All TEAEs, number of subjects ([2]; of 12 subjects) | Diarrhea, number of subjects ([2]; of 12 subjects) | Drug-related TEAEs, number of subjects ([2]; of 12 subjects) | Eczema, number of subjects ([2]; of 12 subjects) | Subjects reporting TEAEs ([2]; of 12 subjects) | Thirst, number of subjects ([2]; of 12 subjects) | Increase of Css,max by co-administration ([3]; co-administration with HCTZ vs henagliflozin alone) | 90% CI of ratio of geometric means (combination: monotherapy) for AUCτ,ss ([3]; henagliflozin, compared with bioequivalence interval) | Dizziness, number of subjects ([2]; of 12 subjects) | All TEAEs, number of subjects ([2]; of 12 subjects, listed as henagliflozin) | All TEAEs, number of events ([2]; figure in brackets) | Drug-related TEAEs, number of events ([2]; figure in brackets) | Difference in AUC0-24h and Cmax between males and females [4] | Benefit of 20 mg group compared with 5 mg and 10 mg groups (PK/PD) ([5]; 5–20 mg dosing range, healthy subjects and patients with T2DM) | Effect on blood glucose, blood electrolytes, or blood pressure ([5]; healthy people) |
| --- | --- | --- | --- | --- | --- | --- | --- | --- | --- | --- | --- | --- | --- | --- | --- | --- | --- |
| NS(=O)(=O)c1cc2c(cc1Cl)NCNS2(=O)=O [HCTZ, Hydrochlorothiazide] | within the bioequivalence interval of 0.80–1.25 | 19.41% | 11 | 2(2) | 11 | 0(0) | 91.7% | 10(10) |  |  |  |  |  |  |  |  |  |
| CCOc1ccc(Cc2cc([C@@]34OC[C@@](CO)(O3)[C@@H](O)[C@H](O)[C@H]4O)ccc2Cl)cc1F [Henagliflozin] |  |  | 4(4) | 2(2) |  | 1(1) | 33.3% |  | 24.32% | fell between 0.80 and 1.25 | 1(1) | 4 | four | all TEAEs were considered to be related to henagliflozin | no statistical difference | no significant benefit | no effect |
